# Bioassay records as filed in PubChem BioAssay.
# KCNK9 block = KCNK9 potassium channel inhibitors, primary screen, HEK293 cells, thallium flux; Potassium channel subfamily K member 9 (Homo sapiens), Q9NPC2; FluxOR thallium flux fluorescence; hits give low values; B-score at 10 µM; hit rate 1.2% among 310,000; AID 488922, 2010;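 active = ratio B-score over 3 SD below the library mean, with starting fluorescence within 5 SD of its mean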;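 also: negative B-score means less thallium flux so channel inhibition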
# KCC2 mod = KCC2 cotransporter modulators, thallium flux, primary screen, cell-based, HEK293 KCC2, FluoZin-2 fluorescence, MLSMR. Solute carrier family 12 member 5 (Homo sapiens), Q9H2X9. KCC2 cells, thallium flux FluoZin-2 fluorescence. B-score of Tl+ flux slope (higher = more flux/activation; lower = inhibition) at 10 µM. hit rate 2.2% among 190,000. AID 1456, 2008;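 active = thallium flux slope and its plate-corrected score both differing from the plate sample mean at a set confidence after two filtering rounds, in either direction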;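 also: slope of fluorescence scaled to starting intensity during 10 to 20 s after thallium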
# KCNQ1 pot = potentiators or activators of KCNQ1 channel, primary screen, cell-based, thallium flux, high-throughput; AID 2648, 2010; B-score at 10 µM; CHO-K1 KCNQ1, thallium flux FluxOR fluorescence; hits give high values; hit rate 0.35% among 310,000; Potassium voltage-gated channel subfamily KQT member 1 (Homo sapiens), P51787;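 active = fluorescence ratio B-score, a plate-corrected score, at least three library SD, with initial intensity B-score within 5 SD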
#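 Doses: Single concentration per compound, DMSO matched to controls | Test system: KCNQ1-transfected CHO-K1 cells | Timing: 90 min dye loading and 20 min compound exposure, both at room temperature | Measured by: Kinetic FluxOR thallium fluorescence, 10-s 1-Hz baseline, 110-s post-stimulus read | Medium: Assay buffer with matched DMSO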
# KCNK3 inh = human KCNK3 channel inhibitors, primary screen, CHO cells, FluxOR thallium flux, B-score; B-score at 10 µM; hit rate 0.84% among 340,000; FluxOR fluorescence; hits give low values; AID 602410, 2012; Potassium channel subfamily K member 3 (Homo sapiens), O14649;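 active = B-score under library mean minus 4 SD, starting fluorescence ratio at most library mean plus 5 SD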;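 also: more negative B-score means stronger inhibition of thallium flux through KCNK3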
# KCNQ1 inh = inhibitors of human KCNQ1 channel, primary screen, cell-based, thallium flux, high-throughput | B-score at 10 µM | CHO-K1 KCNQ1, FluxOR thallium flux fluorescence; hits give high values | hit rate 1.3% among 310,000 | Potassium voltage-gated channel subfamily KQT member 1 (Homo sapiens), P51787;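 active = compounds whose thallium flux B-score, printed positive for inhibition, exceeds three library SD while starting fluorescence stays within three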;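 also: channel opened by potassium depolarization with thallium stimulus after 20 min compound exposure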
# hERG rescue = hERG rescue from dofetilide block, primary screen, cell-based, CHO-hERG, FluxOR thallium flux, dofetilide IC70; dofetilide IC70 present; hit rate 0.51% among 310,000; Voltage-gated inwardly rectifying potassium channel KCNH2 (Homo sapiens), Q12809; activation (rescue from dofetilide block), less the hit threshold, % at 10 µM;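 active = activation above the mean of controls blocked by dofetilide plus 5 SD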;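 also: thallium influx through hERG after potassium depolarization seen as dye fluorescence rise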
# KCNQ1 inh valid = KCNQ1 potassium channel inhibitors, confirmation, cell-based, Tl flux, duplicate | shares compounds with KCNQ1 inh | inhibition, % at 10 µM | hit rate 93% among 1,600 | AID 588353, 2011 | KCNQ1 cell line, FluxOR thallium flux fluorescence;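 active = primary screen active, with duplicate mean exceeding buffer control mean plus 3 SD of buffer wells, cut at about 28% in these data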
# CHO Tl flux = thallium flux effects in parental CHO cells, counter-screen for KCNQ1 inhibitor project, cell-based, Tl flux. shares compounds with KCNQ1 inh. parental CHO-K1, FluxOR thallium flux fluorescence ratio; hits give low values; zero means no signal rise above baseline. fluorescence ratio (Tl flux) at 10 µM. hit rate 21% among 1,600. AID 588366, 2011;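 active = mean of duplicate thallium-flux fluorescence ratios in parental host cells more than 5 SD below the buffer control mean, cut at about 0.38 in these data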;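 also: ratio is peak minus minimum fluorescence divided by baseline fluorescence; actives read low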
# KCNQ1 ephys val = KCNQ1 channel inhibitors, confirmation, orthogonal assay, cell-based, automated electrophysiology; shares compounds with KCNQ1 inh; KCNQ1-CHO cells, automated patch clamp current; calls only at 10 µM; hit rate 20% among 490;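 active = KCNQ1 current drop exceeding 3 SD of negative control wells, seen in both duplicate runs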;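 also: steady state current during a 2 s step from -80 to +40 mV; negative values mean current inhibition and positive values mean potentiation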
# KCNQ2 inh = KCNQ2 channel inhibition, selectivity assay for KCNQ1 inhibitor project, cell-based | shares compounds with KCNQ1 inh | KCNQ2 cells, FluxOR thallium flux fluorescence | inhibition, % at 10 µM | hit rate 71% among 1,600 | AID 651746, 2012;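 active = mean percent inhibition of the KCNQ2 thallium signal more than 5 SD above the buffer-only control wells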;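 also: KCNQ2 expressed in CHO cells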
# Target sequence (O88943 whole entry, looked up): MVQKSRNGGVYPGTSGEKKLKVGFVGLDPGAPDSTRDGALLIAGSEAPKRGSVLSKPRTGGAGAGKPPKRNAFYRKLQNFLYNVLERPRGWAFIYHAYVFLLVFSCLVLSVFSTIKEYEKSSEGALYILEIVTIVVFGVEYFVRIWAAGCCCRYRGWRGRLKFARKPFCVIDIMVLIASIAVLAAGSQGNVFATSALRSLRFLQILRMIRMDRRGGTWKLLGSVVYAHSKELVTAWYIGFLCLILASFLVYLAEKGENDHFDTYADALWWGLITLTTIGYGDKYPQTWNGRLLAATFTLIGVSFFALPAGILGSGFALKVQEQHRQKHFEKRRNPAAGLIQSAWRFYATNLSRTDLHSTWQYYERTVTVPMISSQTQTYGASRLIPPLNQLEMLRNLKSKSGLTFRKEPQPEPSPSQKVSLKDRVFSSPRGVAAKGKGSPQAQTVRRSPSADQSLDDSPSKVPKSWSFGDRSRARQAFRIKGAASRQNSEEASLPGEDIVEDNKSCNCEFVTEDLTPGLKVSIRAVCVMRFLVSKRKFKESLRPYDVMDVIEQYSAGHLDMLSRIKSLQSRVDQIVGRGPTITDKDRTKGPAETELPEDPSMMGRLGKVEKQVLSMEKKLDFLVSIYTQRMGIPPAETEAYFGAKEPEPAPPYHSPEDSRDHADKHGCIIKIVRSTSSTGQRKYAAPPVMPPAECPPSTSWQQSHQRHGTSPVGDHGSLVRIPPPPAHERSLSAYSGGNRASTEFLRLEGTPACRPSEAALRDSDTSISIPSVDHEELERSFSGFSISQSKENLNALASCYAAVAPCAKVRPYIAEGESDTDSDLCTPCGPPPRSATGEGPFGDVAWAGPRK
# KCNQ1-KCNE1 inh = KCNQ1/KCNE1 channel inhibition, selectivity assay for KCNQ1 inhibitor project, CHO-K1 cells, thallium flux, FluxOR; shares compounds with KCNQ1 inh; FluxOR thallium flux fluorescence; inhibition, % at 10 µM; hit rate 77% among 1,600; AID 652147, 2013;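 active = mean percent inhibition of duplicate wells above the buffer-only control mean plus 3 SD of those controls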
# Numbers stand for hits; – = inactive; · = not tested or not shown; + = active, no number. Compounds with a hit are over-represented: about 4.1% of the library has one in this group of screens.
SMILES,KCNK9 block,KCC2 mod,KCNQ1 pot,KCNK3 inh,KCNQ1 inh,hERG rescue,KCNQ1 inh valid,CHO Tl flux,KCNQ2 inh,KCNQ1-KCNE1 inh,others
C=CCn1c(SCc2c(C)noc2C)nc2sc3c(c2c1=O)CCCC3,–,–,–,–,7,–,80,–,90%,146%,
CCOc1cc(/C=C(\CC(=O)O)c2nc3ccccc3s2)ccc1OC,–,–,–,–,–,–,·,·,·,·,
O=C(Nc1cccc(Cl)c1)N1CCSc2cc(Cl)ccc21,–,–,–,–,9,–,119,–,111%,68%,
CCC(C)n1c(NC(=O)c2ccccc2)c(C#N)c2nc3ccccc3nc21 (stereo not drawn),–,·,–,–,8,–,82,–,64%,–,
COc1ccc(F)cc1CN1CCN(c2ncnc3scc(-c4ccccc4)c23)CC1,–,–,–,–,7,–,117,–,114%,153%,KCNQ1 ephys val=–
CC(NC(=S)NC1CCCCC1)c1ccc(C(C)(C)C)cc1 (stereo not drawn),–,·,–,–,8,–,104,–,–,77%,KCNQ1 ephys val=–
C=CCC1(C)C(=O)N(c2ccccc2)c2ccccc21 (stereo not drawn),–,–,–,–,–,–,·,·,·,·,
CC(=O)c1cccc(NC(=S)NCCc2ccc(Cl)cc2)c1,–,–,–,–,8,–,43.0,–,–,–,
Cc1ccc(-c2cc(-c3ccccc3)nc(N/N=C/c3cccnc3)n2)cc1,–,–,–,–,–,–,·,·,·,·,
CN1CCN(C(=S)NC(=O)/C=C/c2ccccc2)CC1,–,–,–,–,–,–,·,·,·,·,
CCCCOc1cccc(C2C(C(=O)c3ccc(C)o3)=C(O)C(=O)N2c2nnc(C)s2)c1 (stereo not drawn),–,·,–,–,9,–,146,0.34,105%,–,
O=C1OC(=O)c2cc([N+](=O)[O-])ccc21,·,·,·,–,·,·,·,·,·,·,
CCOC(=O)Cc1nn[nH]n1,–,–,–,–,7,–,–,–,–,37%,
CCOc1ccc(NC(=O)CN(C)C(=O)c2ccc(C)o2)cc1OCC,–,·,–,–,–,–,·,·,·,·,
CCSc1nsc(NC(=O)Nc2cccc(F)c2)n1,–,·,–,–,8,–,52,–,–,–,
CCOC(=O)c1cc(C#N)c(Oc2ccccc2)nc1-c1ccccc1,–,·,–,–,7,–,88,0.33,112%,96%,
CC(C)Cn1c(N)c(C(=O)COC(=O)CCc2nc3ccccc3s2)c(=O)n(C)c1=O,–,–,–,–,8,–,132,–,84%,96%,KCNQ1 ephys val=–
Cc1cccc(C)c1NC(=O)c1nc(S(=O)(=O)Cc2ccccc2)ncc1Cl,–,·,–,–,–,–,·,·,·,·,
CC1(NC(=O)Nc2cccc3ccccc23)CCS(=O)(=O)C1 (stereo not drawn),–,·,–,–,–,–,·,·,·,·,
COc1ccc2ccccc2c1CNCc1ccc(C)cc1,–,·,–,–,–,–,·,·,·,·,
COC(=O)c1c(NC(=O)C(=O)N2CCOCC2)sc2c1CCCC2,–,·,–,–,–,–,·,·,·,·,
Cc1nn(C)c(C)c1NC(=O)Nc1ccc(Cl)c(Cl)c1,–,–,–,–,6,–,77,–,–,76%,
CCc1ccc(S(=O)(=O)/N=C2\C=C(NS(=O)(=O)c3ccccc3)C(=O)c3ccccc32)cc1,–,·,–,–,12,–,97.0,–,78.7%,94.0%,KCNQ1 ephys val=+
NC(N)=NC(=O)c1nc(Cl)c(N)nc1N,–,–,–,–,–,–,·,·,·,·,
CCCn1c(N)c(N(CCOC)C(=O)c2cccc(S(=O)(=O)N3CCCc4ccccc43)c2)c(=O)[nH]c1=O,–,·,–,–,–,–,·,·,·,·,
SMILES,KCNK9 block,KCC2 mod,KCNQ1 pot,KCNK3 inh,KCNQ1 inh,hERG rescue,KCNQ1 inh valid,CHO Tl flux,KCNQ2 inh,KCNQ1-KCNE1 inh,others
COc1ccc(-c2csc3ncnc(N4CCN(c5ccccc5Cl)CC4)c23)cc1,–,·,–,–,9,–,105,0.38,96%,90%,
Cc1cc2c(cc1C)NC(c1c(C)n(C)n(-c3ccccc3)c1=O)C1=C(CC(C)(C)CC1=O)N2 (stereo not drawn),–,–,–,–,15,–,–,–,–,–,
CCn1c(SCC(=O)N2CCCc3ccccc32)nc2ccccc2c1=O,–,–,–,–,–,–,·,·,·,·,
CCN=C1S/C(=C/c2ccc(-c3ccc(F)cc3)o2)C(=O)N1CC,–,·,–,–,–,–,·,·,·,·,
Cc1nc2ccc(NS(=O)(=O)c3ccc4c(c3)OCCO4)cc2s1,–,–,–,–,10,–,98,–,69%,90%,KCNQ1 ephys val=–
O=C(Cn1cnc2ccccc2c1=O)N1CCN(c2ccccc2)CC1,–,–,–,–,7,–,–,–,–,–,
CC(C)(C)NS(=O)(=O)c1ccc(C(=O)Nc2ccc3c(c2)OCO3)cc1,–,·,–,–,–,–,·,·,·,·,
OC(CCN1CC2CCC(CC2)C1)(Cc1ccccc1)c1ccco1 (stereo not drawn),·,·,·,–,·,·,·,·,·,·,
Cc1nc(-c2ccc(S(=O)(=O)Oc3ccc(Cl)cc3Cl)s2)cs1,–,–,–,–,10,–,126,–,121%,+,KCNQ1 ephys val=–
CCNC(=S)Nc1cc(Cl)ccc1Oc1ccccc1,–,–,–,–,–,–,·,·,·,·,
Cc1cc(Cl)ccc1OC(C)C(=O)NNC(=O)C1CCCCC1C(=O)O (stereo not drawn),–,·,–,–,–,–,·,·,·,·,
CC1=CC(=C(C#N)c2nc3ccccc3s2)C=C(C)N1c1ccc(F)cc1,–,–,–,–,–,–,·,·,·,·,
